Measurements from different studies.
Protocols differ between the studies behind these lines. pIC50: −log10 of the molar value.
Action: inhibitor
rep main protease: Replicase polyprotein 1ab, main protease (rep, Severe acute respiratory syndrome coronavirus 2, UniProt P0DTD1)
rep methyltransferase: Replicase polyprotein 1ab, methyltransferase (rep, Severe acute respiratory syndrome coronavirus 2, UniProt P0DTD1)
rep papain-like protease: Replicase polyprotein 1ab, papain-like protease (rep, Severe acute respiratory syndrome coronavirus 2, UniProt P0DTD1)

Compound	target	observed	method	pH	pIC50
C[C@H]1[C@H](OC(=O)CCC(=O)O)O[C@@H]2O[C@@]3(C)CC[C@H]4[C@H](C)CC[C@@H]1[C@@]24OO3	rep main protease	enzyme activity in cells	–	–	5.62
O=C(Cn1nnc2ccccc21)Nc1ccccc1N1CCc2sccc2C1	rep main protease	enzyme activity	–	–	< 4.00
O=C(NC[C@@H]1c2ccccc2CCN1C(=O)/C=C/c1cn[nH]c1)c1cncc2ccc(F)cc12	rep main protease	enzyme activity	–	–	4.73
O=C1c2ccccc2NC(c2cc(Br)ccc2O)N1N=Cc1cc(Br)ccc1O (stereo not drawn)	rep main protease	enzyme activity in cells	–	–	< 4.40
O=C(O)CNC(=O)CC1SC(=NN=Cc2c(-c3ccccc3)[nH]c3ccccc23)NC1=O (stereo not drawn)	rep methyltransferase	enzyme activity	–	–	4.16
CN(C)[C@@H]1C(O)=C(C(N)=O)C(=O)[C@@]2(O)C(O)=C3C(=O)c4c(O)cccc4[C@@](C)(O)[C@H]3[C@H](O)[C@@H]12	rep main protease	enzyme activity in cells	–	–	< 4.22
COc1nc2ccc(Br)cc2cc1[C@@H](c1ccccc1)[C@@](O)(CCN(C)C)c1cccc2ccccc12	rep main protease	enzyme activity	–	–	5.12
COc1ccc2nc(NC(=O)CSc3nc4ccccc4c4nnnn34)sc2c1	rep methyltransferase	enzyme activity	–	–	4.35
CN1CCN(C(=O)c2ccc(-c3ccc4c(C=O)c(O)ccc4c3)s2)CC1	rep main protease	enzyme activity	–	–	5.89
CCOc1nc2cccc(C(=O)O)c2n1Cc1ccc(-c2ccccc2-c2nnn[nH]2)cc1	rep main protease	enzyme activity in cells	–	–	< 4.22
O=c1nc(Nc2cccc(Cl)c2)cn[nH]1	rep methyltransferase	enzyme activity	–	–	4.06
O=C(CC1Sc2ncnn2C1=O)Nc1ccc(Br)cc1 (stereo not drawn)	rep main protease	enzyme activity	fluorescence	–	< 4.70
O=c1oc2c(cc1O)oc(=O)c1cc(O)c(O)c(O)c12	rep methyltransferase	enzyme activity	–	–	4.62
O=c1[nH]nc(Sc2ncc([N+](=O)[O-])s2)n1-c1ccc2c(c1)OCCO2	rep main protease	enzyme activity	–	–	6.52
CC(C)c1nnc(NC(=O)c2cccc(N3C(=O)c4ccccc4C3=O)c2)s1	rep methyltransferase	enzyme activity	–	–	4.45
COCCn1c2c([n+](Cc3cnccn3)c1C)C(=O)c1ccccc1C2=O	rep papain-like protease	enzyme activity	FRET	pH 7.5	4.70
CN(C)S(=O)(=O)c1cccc(-n2sc3ccccc3c2=O)c1	rep main protease	enzyme activity	–	–	7.70
Cc1cc(/C=C/c2ccc3cc(N(C)C)ccc3[n+]2C)c(C)n1-c1ccccc1	rep methyltransferase	enzyme activity	–	–	4.36
CC(=O)N[C@@H](CS)C(=O)O	rep papain-like protease	enzyme activity	–	–	< 3.82
N#Cc1c(N)[nH]c2cc(/C=C/c3cccc(F)c3)ccc12	rep papain-like protease	enzyme activity	fluorescence	–	< 4.00
O=C(/C=C/c1ccc2ccc(C(F)(F)F)cc2n1)c1ccncc1	rep main protease	enzyme activity	–	–	5.11
CCCCC/C=C\C/C=C\CCCCCCCC(=O)O	rep methyltransferase	enzyme activity	–	–	4.41
COC(=O)C1=C(C)NC(C)=C(C(=O)OCCN2CCN(C(c3ccccc3)c3ccccc3)CC2)C1c1cccc([N+](=O)[O-])c1 (stereo not drawn)	rep main protease	enzyme activity in cells	–	–	< 5.00
CSc1ccc(C(=O)c2[nH]c(=O)[nH]c2C)cc1	rep main protease	enzyme activity	–	–	< 4.70
